20 molecules from ChEMBL document CHEMBL1124005, “Inhibitors of cyclic AMP phosphodiesterase. 4. Synthesis and evaluation of potential prodrugs of lixazinone (N-cyclohexyl-N-methyl-4-[(1,2,3,5-tetrahydro-2- oxoimidazo[2,1-b]quinazolin-7-yl)-oxy]butyramide, RS-82856)” (J Med Chem, 1988) can be followed below.

Each structure is given as a SMILES string. Calls of active or inactive are those of the source. No cut-off for these calls is given here.

In series [1] the test system is Canis familiaris. Description: In vivo inotropic activity in canine model by intraduodenal administration of 3.16 mg/kg efficacious dose. The format is functional, Canis lupus familiaris.
Series [2] has as its system Canis familiaris. The experiment in a line: In vivo inotropic activity in canine model by intravenous administration of 0.316 mg/kg efficacious dose. The format is functional, Canis lupus familiaris.
For a further series, the species on record is Homo sapiens. The experiment in a line: Inhibition of platelet aggregation. The format is functional.
Series [3] can be described thus: In vitro inhibitory activity against platelet phosphodiesterase (PDE). The gist of the method: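 Human platelet cAMP PDE in 10 mM Tris-HCl pH 7.7, 10 mM MgSO4, 1 µM […]. Compounds dissolved in DMSO, held 10 min in medium before enzyme addition, then 10 min at 30 °C. Five inhibitor concentrations run in triplicate; IC50 read graphically from mean curves.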

Series [4] concerns Canis familiaris. Description: In vivo inotropic activity in canine model by intraduodenal administration of 0.316 mg/kg efficacious dose. The format is functional, Canis lupus familiaris.
Series [5] relates to Canis familiaris. Description: Pharmacokinetic parameter AUC was determined in dog after oral administration of 2b. The format is ADME, organism-based, Canis lupus familiaris. The conditions noted are these: in vivo. Put shortly: (§1)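 Six fasted conscious female dogs (9.4–10.5 kg) were each given one oral hard-gelatin capsule, dose equivalent to 15 mg parent drug, with 1 week between doses. Jugular blood was sampled at 0–24 h. Plasma parent drug was measured by HPLC after SCX/C-18 extraction (C-8, 280 nm, limit 5 ng/mL). AUC0–24 h was calculated by trapezoidal rule; values are mean ± SD.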

Series [6] concerns Canis familiaris. The experiment in a line: Pharmacokinetic parameter AUC was determined in dog after oral administration of 17b. Particulars: in vivo. The format is ADME, organism-based, Canis lupus familiaris. The gist of the method: as §1
Series [7] concerns Canis familiaris. Description: In vivo inotropic activity in canine model by intravenous administration of 0.10 mg/kg efficacious dose. The format is functional, Canis lupus familiaris. The conditions noted are these: dose 0.1 mg/kg.
Series [8] relates to Canis familiaris. The experiment in a line: In vivo inotropic activity in canine model by intravenous administration (Inactive). The format is functional, organism-based. Particulars: Canis lupus familiaris.
Series [9] deals with Canis familiaris. Description: In vivo inotropic activity in canine model by intraduodenal administration (Inactive). The format is functional, organism-based. The conditions noted are these: Canis lupus familiaris.
The test system of series [10] is Canis familiaris. Description: In vivo inotropic activity in canine model by intravenous administration 1.0 mg/kg efficacious dose. The format is functional, Canis lupus familiaris.
The test system of series [11] is Canis familiaris. Description: In vivo inotropic activity in canine model by intraduodenal administration of 1.0 mg/kg efficacious dose. The format is functional, Canis lupus familiaris.

Usually IC50 stands for the concentration that inhibits the measured activity by half. On to `Br.CN(C(=O)CCCOc1ccc2c(c1)CN(CC(N)=O)C(N)=N2)C1CCCCC1`, for which the “Max CF response” value in the series with Canis familiaris [1] and in the series on Canis familiaris [2] was 37% throughout. In addition, the results for the IC50 (in the series filed under Homo sapiens; in series [3]) were 4200 nM and 120 nM, respectively.

What is called AUC is concentration integrated over time. Higher therefore signals high exposure. Regarding `CN(C(=O)CCCOc1ccc2c(c1)CN1CC(=O)NC1=N2)C1CCCCC1` [LIXAZINONE], the “Max CF response” value in the series with Canis familiaris [4] came out at 42%; in the series on Canis familiaris [7], 71%. Moreover, the AUC with Canis familiaris [5] worked out at 257 ng·h/mL; with Canis familiaris [6], 268 ng·h/mL. Besides, the 50% inhibitory concentration (IC50) came out at 50 nM in the series listed under Homo sapiens and 6 nM in series [3].

On to `Br.CN(C(=O)CCCOc1ccc2c(c1)CN(CC(=O)N1CCOCC1)C(N)=N2)C1CCCCC1`, for which the “Max CF response” value in the series with Canis familiaris [1] is listed as 70%; in the series on Canis familiaris [2], 71%. The concentration for half-maximal inhibition (IC50) in the series filed under Homo sapiens stood at 700 nM; in [3], 52 nM.

In the case of `Br.CN(C(=O)CCCOc1ccc2c(c1)CN(CC(=O)OC(C)(C)C)C(N)=N2)C1CCCCC1`, the “Max CF response” value in the series with Canis familiaris [8] and with Canis familiaris [9] was “inactive” throughout. Moreover, the results for the 50% inhibitory concentration (IC50) (in the series listed under Homo sapiens; in series [3]) were 4300 nM and 430 nM, respectively.

In the case of `Br.CN(C(=O)CCCOc1ccc2c(c1)CN(CC(=O)OC1CCCCC1)C(N)=N2)C1CCCCC1`, the “Max CF response” value in the series on Canis familiaris [1] was 45%. Also, the results for the IC50 (in the series filed under Homo sapiens; in series [3]) were 1200 nM and 52 nM, respectively.

In turn, `Br.CN(C(=O)CCCOc1ccc2c(c1)CN(CC(=O)OCC(C)(C)C)C(N)=N2)C1CCCCC1` had a 50% inhibitory concentration (IC50) in series [3] of 35 nM.

Regarding `Br.CN(C(=O)CCCOc1ccc2c(c1)CN(CC(=O)O)C(N)=N2)C1CCCCC1`, the “Max CF response” value with Canis familiaris [8] and in the series with Canis familiaris [9] was “inactive” throughout. For the same molecule, the IC50 in series [3] is 60 nM.

For the molecule `Br.CC(C)OC(=O)CN1Cc2cc(OCCCC(=O)N(C)C3CCCCC3)ccc2N=C1N`, the “Max CF response” value was determined as 31% in the series with Canis familiaris [1] and 40% with Canis familiaris [2]. The 50% inhibitory concentration (IC50) in the series listed under Homo sapiens stood at 3400 nM; in series [3], 63 nM.

In series [3], `Br.CN(C(=O)CCCOc1ccc2c(c1)CN(CC(=O)N1CCCCC1)C(N)=N2)C1CCCCC1` yielded an IC50 of 10 nM.

Take `CCOC(=O)CN1Cc2cc(OCCCC(=O)N(C)C3CCCCC3)ccc2N=C1NC(C)=O`: the “Max CF response” value with Canis familiaris [1] and with Canis familiaris [10] was 58% in each case. Moreover, the IC50 in the series listed under Homo sapiens came out at 100000 nM; in series [3], 3100 nM.

On to `Br.CC(OC(=O)CN1Cc2cc(OCCCC(=O)N(C)C3CCCCC3)ccc2N=C1N)c1ccccc1` (stereo not given), for which the results for the “Max CF response” value in the series with Canis familiaris [1] and with Canis familiaris [2] were 64% and 61%, respectively. The results for the IC50 (in the series filed under Homo sapiens; in [3]) were 150 nM and 8 nM, respectively.

`CN(C(=O)CCCOc1ccc(N)c(CN2CC(=O)NC2=O)c1)C1CCCCC1`: the half-inhibitory concentration (IC50) in [3] is on record as 3400 nM.

In the case of `CN(C(=O)CCCOc1ccc2c(c1)CN1CC(=O)N(CN3CCOCC3)C1=N2)C1CCCCC1`, the Max CF response turned out to be 25% in the series with Canis familiaris [4] and 65% in the series with Canis familiaris [7]. In series [3], this molecule returned a 50% inhibitory concentration (IC50) of 16 nM.

With `Br.CN(C(=O)CCCOc1ccc2c(c1)CN(CC(=O)Nc1ccccc1)C(N)=N2)C1CCCCC1`, the “Max CF response” value is recorded as 37% in the series on Canis familiaris [1] and 64% in the series with Canis familiaris [2]. The 50% inhibitory concentration (IC50) in the series filed under Homo sapiens was found to be 5400 nM; in [3], 100 nM.

With `Br.CCOC(=O)CN1Cc2cc(OCCCC(=O)N(C)C3CCCCC3)ccc2N=C1N`, the “Max CF response” value was found to be 62% in the series with Canis familiaris [1] and 75% in the series with Canis familiaris [2]. In series [3], the IC50 is 9.3 nM.

As to `CN(C(=O)CCCOc1ccc2c(c1)CN1CC(=O)N(COC(=O)C(C)(C)C)C1=N2)C1CCCCC1`, the half-maximal inhibitory concentration (IC50) in [3] was 150 nM.

Turning to `CCOC(=O)C(CCOc1ccc2c(c1)CN1CC(=O)NC1=N2)C(=O)N(C)C1CCCCC1` (stereo not given), the “Max CF response” value in the series with Canis familiaris [2] and with Canis familiaris [11] was 50% each time. This molecule also gave a half-maximal inhibitory concentration (IC50) in [3] of 6.1 nM.

With `CN(C(=O)CCCOc1ccc2c(c1)CN(CC(N)=O)C(=O)N2)C1CCCCC1`, the IC50 in series [3] was determined as 18500 nM.

For `CN(C(=O)C(CCOc1ccc2c(c1)CN1CC(=O)NC1=N2)C(=O)O)C1CCCCC1` (stereo not given), the figures for the “Max CF response” value in the series on Canis familiaris [2] and with Canis familiaris [11] were 58% and 20%, respectively. The IC50 in [3] turned out to be 5 nM.

As for `Br.CC(OC(=O)CN1Cc2cc(OCCCC(=O)N(C)C3CCCCC3)ccc2N=C1N)C(C)(C)C` (stereo not given), the “Max CF response” value in the series on Canis familiaris [1] was found to be 62%. Moreover, the concentration for half-maximal inhibition (IC50) in the series filed under Homo sapiens is 17000 nM; in series [3], 470 nM.
